Sampled rows, rich in hits. Any-hit rate of the full collection: about 4.1%.
Cl transport mod: KCC2 (human) Cl- transport modulation; KCC2 cells, thallium flux FluoZin-2 fluorescence; B-score of Tl+ flux slope (higher = more flux/activation; lower = inhibition) at 10 µM; 2.2% of 190,000 active; AID 1456;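 active = thallium flux slope and its plate-corrected score both differing from the plate sample mean at a set confidence after two filtering rounds, in either direction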;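 also: slope of fluorescence scaled to starting intensity during 10 to 20 s after thallium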
hERG protect: shields human hERG channel from block by proarrhythmic agents | Q12809 | CHO-hERG, FluxOR thallium flux, dofetilide IC70 present | activation (rescue from dofetilide block), less the hit threshold, % at 10 µM | 0.51% of 310,000 active | AID 1511;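 active = activation above the mean of controls blocked by dofetilide plus 5 SD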;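 also: thallium influx through hERG after potassium depolarization seen as dye fluorescence rise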
KCNK9 block: blocks the human KCNK9 two-pore domain potassium channel | Q9NPC2 | HEK293 KCNK9, FluxOR thallium flux fluorescence; active compounds read low | B-score at 10 µM | 1.2% of 310,000 active;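 active = ratio B-score over 3 SD below the library mean, with starting fluorescence within 5 SD of its mean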;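 also: negative B-score means less thallium flux so channel inhibition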
KCNK3 inh: human KCNK3 channel inhibition, primary screen. O14649. CHO-KCNK3 thallium flux, FluxOR fluorescence; active compounds read low. B-score at 10 µM. 0.84% of 340,000 active;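 active = B-score under library mean minus 4 SD, starting fluorescence ratio at most library mean plus 5 SD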;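 also: more negative B-score means stronger inhibition of thallium flux through KCNK3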
KCNQ1 inh: human KCNQ1 channel inhibition; P51787; CHO-K1 KCNQ1, FluxOR thallium flux fluorescence; active compounds read high; B-score at 10 µM; 1.3% of 310,000 active;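 active = compounds whose thallium flux B-score, printed positive for inhibition, exceeds three library SD while starting fluorescence stays within three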;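 also: channel opened by potassium depolarization with thallium stimulus after 20 min compound exposure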
KCNQ1 act: human KCNQ1 channel potentiation or activation; P51787; CHO-K1 KCNQ1, thallium flux FluxOR fluorescence; active compounds read high; B-score at 10 µM; 0.35% of 310,000 active; AID 2648;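 active = fluorescence ratio B-score, a plate-corrected score, at least three library SD, with initial intensity B-score within 5 SD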
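assay system = KCNQ1-transfected CHO-K1 cells | medium = assay buffer with matched DMSO | probe or stimulus = depolarizing K+/Tl+ stimulus, K2SO4 and Tl2SO4 each 12.5 mM in 5x stock | dosing = single dose | incubation = dye 90 min, compound 20 min, room temperature | detection = kinetic FluxOR fluorescence, 10 s baseline plus 110 s post-stimulus | evaluation = ratio B score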
KCNK9 block conf: confirmation of human KCNK9 potassium channel inhibitors; 43% of 4,900 active; HEK293 KCNK9 cells, FluxOR thallium flux fluorescence; inhibition, % at 10 µM; AID 492992; shares compounds with KCNK9 block;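 active = thallium signal inhibited by more than 5 SD of the compound-free buffer control wells, on both duplicate plates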
Kir21 sel: tests whether KCNK9 modulators also affect mouse Kir2.1; inhibition, % at 10 µM; 4% of 4,900 active; AID 492993; Kir2.1 cells, FluxOR thallium flux fluorescence; shares compounds with KCNK9 block;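 active = thallium signal drop more than 5 SD beyond the mean of the no-compound control wells, seen in both duplicate plates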;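 also: signal is fluorescence rise after thallium addition divided by baseline fluorescence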
Target sequence (P35561 whole entry, looked up): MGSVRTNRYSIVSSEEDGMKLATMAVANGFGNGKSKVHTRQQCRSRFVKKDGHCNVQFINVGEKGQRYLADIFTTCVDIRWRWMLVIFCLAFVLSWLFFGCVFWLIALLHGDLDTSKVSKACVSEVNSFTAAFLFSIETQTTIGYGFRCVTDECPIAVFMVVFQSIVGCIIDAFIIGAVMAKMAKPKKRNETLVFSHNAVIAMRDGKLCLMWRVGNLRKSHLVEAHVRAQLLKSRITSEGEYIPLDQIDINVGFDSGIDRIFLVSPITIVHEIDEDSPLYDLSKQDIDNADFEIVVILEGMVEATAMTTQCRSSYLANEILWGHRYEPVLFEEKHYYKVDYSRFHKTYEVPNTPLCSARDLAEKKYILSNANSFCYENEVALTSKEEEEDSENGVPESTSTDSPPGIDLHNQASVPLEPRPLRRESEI
HEK293 Tl ctr: second counter-screen for KCNK9 modulators: effect in non-induced cells; 40% of 4,900 active; AID 492997; non-induced KCNK9-HEK293, FluxOR thallium flux; inhibition, % at 10 µM; shares compounds with KCNK9 block;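 active = thallium signal drop beyond 5 SD of the untreated control mean, on both duplicate plates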
A number is an active result; n = inactive; x = no result shown; ! = not active in a repeat.

SMILES	Cl transport mod	hERG protect	KCNK9 block	KCNK3 inh	KCNQ1 inh	KCNQ1 act	KCNK9 block conf	Kir21 sel	HEK293 Tl ctr
Cc1ccc(OCCn2c(=O)sc3ccccc32)cc1	n	n	n	n	n	n	x	x	x
COc1ccc(CN2CCCC(C(=O)c3ccc4c(c3)OCO4)C2)c(F)c1 (centres undefined)	x	n	n	n	n	n	n	n	n
CCCSc1ccc([C@H]2N[C@@](CC(C)C)(C(=O)OC)[C@H]3C(=O)N(CC)C(=O)[C@@H]23)cc1	x	x	x	n	x	x	x	x	x
Cc1ccc(NS(=O)(=O)c2cc(C(=O)NCCSC3CCCCC3)ccc2C)cc1	x	n	n	n	n	n	x	x	x
CN(C)S(=O)(=O)c1ccc(Cl)c(C(=O)NNC(=O)Cn2ccc(C(F)(F)F)n2)c1	x	x	x	n	x	x	x	x	x
CC(C)c1cc(=O)oc2c3c4c(cc12)CCCN4CCC3	n	n	n	n	n	n	x	x	x
Cc1cccc(-n2c(Cc3ccccc3)nnc2SCc2ccc([N+](=O)[O-])cc2)c1	n	n	-14	n	n	n	n	n	41%
CCOC(=O)C(NC(C)=O)C(=O)Nc1ccc(C(C)(C)C)cc1 (centres undefined)	n	n	n	n	n	n	x	x	x
CNc1cc(C)c(C#N)c2nc3ccccc3n12	x	n	n	n	n	n	x	x	x
O=[N+]([O-])c1cccc(OCCN2CCC(Cc3ccccc3)CC2)c1	x	n	n	n	7	n	n	n	n
Cc1nnc(SCC(=O)N2CCC(C(N)=O)CC2)s1	n	n	n	n	n	n	x	x	x
O=C(/C=C/c1ccc(-c2ccccc2[N+](=O)[O-])o1)c1ccccc1	n	n	-8.48	n	n	n	40.5%	n	28.5%
COc1cccc(-c2ccc(SCC(=O)c3ccccc3)nn2)c1	n	n	n	n	n	n	n	n	n
Cc1ccc(/C=C2/SC(=S)N(C3CCCCC3)C2=O)o1	x	n	n	n	n	n	n	n	n
Cc1cc(Cl)ccc1NC(=S)NCCCO	n	n	n	n	n	n	x	x	x
Cc1cc(OCC(=O)OCC(=O)NCc2cccs2)ccc1Cl	x	x	x	n	x	x	x	x	x
CCN1C[C@@H]2[C@@H]3C(=O)N(Cc4ccccc4)C(=O)[C@@H]3[C@](CC)(C1=O)N2C(=O)c1ccc(Cl)c(Cl)c1	x	x	x	n	x	x	x	x	x
Cc1cc(C)c(NC(=O)CN(C)CC(=O)Nc2cccc(S(=O)(=O)N(C)c3ccccc3)c2)c(C)c1	x	x	x	n	x	x	x	x	x
COc1ccc(CN(C)S(=O)(=O)c2nnc(NC(=O)c3ccccc3)s2)cc1OC	x	n	n	n	n	n	x	x	x
COc1ccc(C)c2sc(N(CCCN(C)C)C(=O)c3ccc4c(c3)OCCO4)nc12	x	n	n	n	n	n	x	x	x
CCCCN(CCCC)c1ccc(C(=O)c2ccccc2C(=O)O)c(O)c1	n	n	n	n	n	18	n	n	n
CCOc1ccc(N2C(=O)c3cccnc3C2Nc2ccc(C)cc2)cc1 (centres undefined)	n	n	n	n	n	n	n	n	n
N#C/C(=C\c1cccs1)C(=O)NCc1ccccc1	n	n	n	n	n	n	x	x	x
CCOC(=O)C(NC(=O)c1ccccc1Cl)(Nc1ccc(C(F)(F)F)cc1)C(F)(F)F (centres undefined)	n	n	-11.6	n	n	n	66.0%	n	42.5%
Cc1cccc(NC(=O)CNC(=O)COc2cccnc2[N+](=O)[O-])c1C	x	x	x	n	x	x	x	x	x
SMILES	Cl transport mod	hERG protect	KCNK9 block	KCNK3 inh	KCNQ1 inh	KCNQ1 act	KCNK9 block conf	Kir21 sel	HEK293 Tl ctr
O=[N+]([O-])c1ccccc1/C=N/N1CCN(Cc2ccccc2)CC1	x	n	n	n	n	n	x	x	x
O=C(NCCN1CCOCC1)c1cc(-c2ccc(Br)cc2)on1	x	n	-11.9	n	n	n	n	n	n
CCOC(=O)C(CSCc1ccccc1)NC(=O)OC(C)(C)C (centres undefined)	n	n	n	n	n	n	n	n	n
Cc1ccc(CSc2nnc(C(F)(F)F)n2Cc2ccc(F)cc2)cc1	n	n	-9.6	n	n	n	29%	n	39%
CCN(C(=O)CSc1nc2ccccc2o1)c1c(N)n(Cc2ccccc2)c(=O)[nH]c1=O	x	n	n	n	n	n	x	x	x
C=CCN(Cc1nc(-c2ccccc2)no1)C(=O)c1ccc2c(c1)OCO2	x	n	n	n	n	n	x	x	x
C[C@@]12C(=O)Nc3cc(F)ccc3C(=O)N1[C@H]1c3ccccc3OC[C@@H]1[C@@H]2c1ccccc1	x	x	x	n	x	x	x	x	x
Fc1ccc(CNc2nc(-c3cccnc3)nc3ccccc23)cc1	x	n	n	n	n	n	x	x	x
CSCc1ccc(C(=O)N2CCCC(Nc3ccc(F)cc3)C2)o1 (centres undefined)	x	n	n	n	n	n	n	33%	n
O=C(Cn1cnc2ccccc2c1=O)N1CCN(S(=O)(=O)c2ccc(F)cc2)CC1	x	x	x	n	x	x	x	x	x
Oc1ccccc1N=N/C(=N/Nc1ccccc1O)c1ccccc1	x	n	n	n	n	n	x	x	x
ON=C1CCCCCCCC1	x	x	x	n	x	x	x	x	x
COc1cccc(CNC(=O)c2cccc(NC(=O)C3=C(C)OCCS3)c2)c1	x	n	-8.88	n	n	n	50.0%	n	n
COc1ccc(C)cc1NC(=O)CSc1nc(=O)n(CCCN2CCOCC2)c2c1CCCC2	x	n	n	n	n	n	x	x	x
CCOc1ccccc1O[C@H](c1ccccc1)[C@H]1CNCCO1	x	n	n	n	n	n	x	x	x
O=C(OCC(=O)N1CCc2ccccc21)c1c2c(nc3ccccc13)CCCCC2	n	n	-12.8	n	n	n	52.0%	n	34.5%
O=C(Nc1cc(Sc2nc3ccccc3s2)cc([N+](=O)[O-])c1)c1ccccc1F	n	n	-9	n	n	n	32%	n	30%
COc1ccc(Cl)cc1N(CC(=O)NCCSc1ccccn1)S(=O)(=O)c1ccccc1	x	n	n	n	n	n	x	x	x
COc1ccc2[nH]c(C)c(CCN(Cc3cccs3)C(=S)Nc3ccc(F)cc3)c2c1	n	n	-12	-17	6	n	42%	n	27%
